Data set [1] deals with Escherichia coli. The data set can be described thus: Antibacterial activity against Escherichia coli RP437 expressing red fluorescence protein assessed as inhibition of biofilm formation at 200 uM after 24 hrs by confocal laser scanning microscopic analysis. The format is functional, organism-based. In short, it runs like this: (§1)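 E. coli RP437 (pRSH103, red fluorescent; grown in LB with 10 µg/mL tetracycline) formed biofilms on 316 stainless-steel coupons with 200 µM compound or 0.4% DMSO control, static, 37 °C, 24 h. Coupons rinsed three times in 0.9% NaCl, then imaged by CLSM. COMSTAT gave biomass, mean thickness and surface area from z-stacks at four locations, normalized to the BF-free control. Four replicates.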

For data set [2], the target named is T1, HTH-type quorum-sensing regulator RhlR (Pseudomonas aeruginosa (strain ATCC 15692 / PAO1 / 1C / PRS 101 / LMG12228)) (UniProt P54292).
T1 sequence (whole entry): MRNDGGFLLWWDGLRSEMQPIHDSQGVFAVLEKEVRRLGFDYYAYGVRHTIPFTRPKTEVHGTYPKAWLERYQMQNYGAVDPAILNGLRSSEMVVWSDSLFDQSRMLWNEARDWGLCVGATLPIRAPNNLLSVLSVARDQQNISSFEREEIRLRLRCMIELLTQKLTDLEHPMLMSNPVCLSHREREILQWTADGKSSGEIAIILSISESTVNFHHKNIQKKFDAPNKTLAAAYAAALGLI
The data set can be described thus: Agonist activity at RhlR in Pseudomonas aeruginosa PAO1 expressing RhlI assessed as effect on GFP production at 50 to 300 uM after 24 hrs by fluorescence assay relative to control. In a few lines:
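PAO1 (prhlI-LVAgfp) grown in M9 with 300 µg/mL carbenicillin to OD600 0.1, exposed to compound at 50, 150 or 300 µM for 24 h at 37 °C with shaking at 250 rpm. Fluorescence read at ex 500/em 540 nm, M9 background subtracted, divided by OD600 and normalized to the BF-free control. Four replicates.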

The test system of data set [3] is Escherichia coli. The data set can be described thus: Antibacterial activity against Escherichia coli RP437 expressing red fluorescence protein assessed as inhibition of biofilm formation measured as reduction in mean thickness of biofilm at 200 uM after 24 hrs by confocal laser scanning microscopic analysis. The format is functional, organism-based. In short, it runs like this:
as §1

Data set [4] relates to SK-N-SH. The data set can be described thus: Cytotoxicity against human SK-N-SH cells assessed as cell survival at 100 uM incubated for 1 hr followed by compound washout measured up to 48 hrs by CCK-8 assay. The format is cell-based. In short, it runs like this:
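SK-N-SH cells seeded at 5×10^4 cells/mL (100 µL) in EMEM with 10% FBS and allowed to adhere 24 h. Exposed 1 h to 100 µM compound or DMSO control, washed twice, then allowed to recover 0, 24 or 48 h. Live cells measured by CCK-8 at A450. Survival = (sample − medium)/(control − medium) × 100.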
(Formazan colour is commonly taken as a measure of viable cells.)

The nature of data set [5]: Cytotoxicity against human SK-N-SH cells assessed as cell survival at 400 uM incubated for 1 hr followed by compound washout measured after 24 hrs by CCK-8 assay relative to control. The class given is cell-based. To be noted: read-out: Survival. In a few lines: (§2)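 SK-N-SH cells were grown in EMEM with 10% FBS, penicillin/streptomycin and 2.0 mM L-glutamine at 37 °C, 5% CO2. Wells were seeded at 5×10^4 cells/mL and left 24 h to adhere. Cells were exposed for 1 h in fresh medium, with DMSO-matched controls, then washed twice. After 0, 24 or 48 h recovery, CCK-8 A450 was read. Survival = (sample−medium)/(control−medium)×100.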

Data set [6] relates to Escherichia coli. The data set can be described thus: Antibacterial activity against Escherichia coli RP437 expressing red fluorescence protein assessed as inhibition of biofilm formation measured as reduction in biomass at 200 uM after 24 hrs by confocal laser scanning microscopic analysis. The class given is functional, organism-based. In a few lines:
as §1

Data set [7] can be described thus: Cytotoxicity against human SK-N-SH cells assessed as cell survival at 400 uM incubated for 1 hr followed by compound washout measured immediately by CCK-8 assay relative to control. As to conditions: read-out: Survival. The format is cell-based. In short, it runs like this: as §2
The subject of data set [8] is Escherichia coli. The data set can be described thus: Toxicity in Escherichia coli RP437 assessed as planktonic growth inhibition at 200 uM up to 8 hrs. The format is organism-based. To be noted: in vivo. In a few lines:
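E. coli RP437 in LB at 37 °C, started at OD600 0.05 in 96-well plates with 200 µM compound (DMSO stock), shaken at 250 rpm. OD600 read at 0, 2, 4, 6, 8, 10, 12 and 24 h, normalized to the BF-free control. Six replicates.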

Data set [9] concerns the target T2, Transcriptional activator protein LasR (Pseudomonas aeruginosa (strain ATCC 15692 / PAO1 / 1C / PRS 101 / LMG12228)) (UniProt P25084).
T2 sequence (whole entry): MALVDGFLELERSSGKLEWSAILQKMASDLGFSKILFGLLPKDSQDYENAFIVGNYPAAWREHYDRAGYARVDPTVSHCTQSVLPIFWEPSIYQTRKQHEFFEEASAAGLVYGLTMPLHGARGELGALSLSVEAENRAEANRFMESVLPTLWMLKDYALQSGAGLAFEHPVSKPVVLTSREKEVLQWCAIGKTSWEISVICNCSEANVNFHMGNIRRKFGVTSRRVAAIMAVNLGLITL
The data set can be described thus: Antagonist activity at LasR in Pseudomonas aeruginosa PAO-JP2 expressing LasI assessed as inhibition of GFP production at 50 to 300 uM after 24 hrs by fluorescence assay in presence of 3-oxo-C12-HSL. In short, it runs like this: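 PAO-JP2 (plasI-LVAgfp) grown in M9 with 300 µg/mL carbenicillin to OD600 0.1, given 1 µM 3-oxo-C12-HSL ± compound at varied concentrations, incubated 24 h at 37 °C with shaking at 250 rpm. GFP read at ex 500/em 540 nm, M9 background subtracted, divided by OD600 and normalized to the BF-free control. Four replicates.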

Data set [10] can be described thus: Cytotoxicity against human SK-N-SH cells assessed as cell survival at 400 uM incubated for 1 hr followed by compound washout measured after 48 hrs by CCK-8 assay relative to control. The format is cell-based. To be noted: read-out: Survival. In short, it runs like this:
as §2

The subject of data set [11] is Escherichia coli. The data set can be described thus: Antibacterial activity against Escherichia coli RP437 expressing red fluorescence protein assessed as inhibition of biofilm formation measured as reduction in surface area at 200 uM after 24 hrs by confocal laser scanning microscopic analysis. The format is functional, organism-based. In a few lines: as §1
In data set [12] the target is T2, Transcriptional activator protein LasR (Pseudomonas aeruginosa (strain ATCC 15692 / PAO1 / 1C / PRS 101 / LMG12228)). The data set can be described thus: Antagonist activity at LasR in Pseudomonas aeruginosa PAO1 expressing LasI assessed as inhibition of GFP production at 50 to 300 uM after 24 hrs by fluorescence assay relative to control.
In data set [13] the test system is Pseudomonas aeruginosa. The data set can be described thus: Toxicity in Pseudomonas aeruginosa PAO1 assessed as planktonic growth inhibition at 400 uM after 24 hrs. The format is organism-based. As to conditions: in vivo.
The test system of data set [14] is Pseudomonas aeruginosa. The data set can be described thus: Antibacterial activity against Pseudomonas aeruginosa PAO1 expressing green fluorescence protein assessed as inhibition of biofilm formation at 400 uM after 24 hrs by confocal laser scanning microscopic analysis. The class given is functional, organism-based. In a few lines: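 PA01-GFP (pSMC2; grown in LB with 300 µg/mL carbenicillin) formed biofilms on stainless-steel coupons with 400 µM compound, static, 37 °C, 24 h. Coupons rinsed three times in 0.9% saline, then imaged by CLSM.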

The text below walks through data of ChEMBL document CHEMBL3112522, “Bicyclic brominated furanones: a new class of quorum sensing modulators that inhibit bacterial biofilm formation” (Bioorg Med Chem, 2014).

Each structure is given as a SMILES string. Calls of active or inactive are those of the source. The rule behind the calls is not given here.

For the molecule `CC1=C(Br)/C(=C\Br)OC1=O`, the inhibition entry in data set [1], in data set [3], in data set [6], in data set [9] and in [11] was “Active” each time. Further, the outcome in [2] was inactive. Also, the Activity result in data set [4] and in data set [8] was “Toxic” in each case. Moreover, the viability at 1 h, 400 µM is under 2% in data set [5], 29% in data set [7] and under 2% in data set [10]. Further, the inhibition (usually the share of the control response that was lost under treatment) in data set [12] is 46%.
`O=C1C=C(Br)/C(=C/Br)O1`: the Activity entry in data set [13] was “Toxic”. In addition, the inhibition result in [14] was “Active”.
